Data taken from ChEMBL document CHEMBL4513216, “Probing the Open Global Health Chemical Diversity Library for Multistage-Active Starting Points for Next-Generation Antimalarials” (ACS Infect Dis, 2020).

Test: Toxicity liver stage against HepG2, at 10uM
Type: cell-based
Design: test concentration 10 uM, cell line HepG2-A16-CD81EGFP
Details: human, HepG2-A16-CD81EGFP cells; read-out: INHIBITION
How it was run: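 Uninfected HepG2-A16-CD81EGFP cells, 3 × 10^3 per well, 1536-well, plated on prespotted compound at 10 μM final, parasite-free screening media added to match infected plates; puromycin 10 μM positive, DMSO 0.5% negative; run in parallel with 48 h PbLuc assay at 37 °C, 5% CO2; viability by CellTiter-Glo luminescence, normalized to controls.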

COCCC(=O)N[C@H]1CC[C@H](Nc2nccc(-c3ccncc3)n2)C1
cytotoxicity at 10 µM: 11.5%

Cc1cc(CN2CCCC2)cc(Oc2ccc(C(F)(F)F)cn2)c1
cytotoxicity at 10 µM: -9.72%

CCN1CCN(c2ncnc3c2CCN(C(=O)C2CC2)C3)CC1
cytotoxicity at 10 µM: -3.2%

CC(=O)N1CCc2[nH]cnc2C12CCN(C(=O)Cc1cccs1)CC2
cytotoxicity at 10 µM: 7.2%

CCNC(=O)[C@@H]1C[C@H](N)CN1Cc1ccc(-c2cc[nH]n2)o1
cytotoxicity at 10 µM: -47.6%

COc1ccc2c(c1)OCC(Cc1cncc(N)c1)C2 (stereo unspecified)
cytotoxicity at 10 µM: -0.918%

Cc1sc2ncnc(N3CCC(N(C)Cc4cnn(C)c4)CC3)c2c1C
cytotoxicity at 10 µM: -2.98%

COc1ccc(-c2ccoc2)cc1CNC1CCCC1
cytotoxicity at 10 µM: -3.45%

CN(Cc1ccccc1)S(=O)(=O)N1C[C@@H](C(=O)O)[C@H](C2CC2)C1
cytotoxicity at 10 µM: -150%

Cc1ncsc1CCN(C)C(=O)CN1CCOC1=O
cytotoxicity at 10 µM: -15.3%

CC(C)=CCC1(C(=O)O)CCCN(CCC(=O)NC2CC2)C1 (stereo unspecified)
cytotoxicity at 10 µM: -7.69%

CCc1n[nH]c(C(=O)N2CCN(c3ccc4ccccc4c3)CC2)c1C
cytotoxicity at 10 µM: -3.03%

CNc1nc(C)c(C(=O)N2CCC(C(O)Cc3ccccc3)CC2)s1 (stereo unspecified)
cytotoxicity at 10 µM: 3.11%

O=C(C1CC1)N1CCC(C(=O)N2CCC(c3ccc(F)cc3)C2)CC1 (stereo unspecified)
cytotoxicity at 10 µM: -46.3%

NC(=O)CCn1cc(CNCc2csc(N)n2)c2ccccc21
cytotoxicity at 10 µM: 6.7%

CCc1cnc(NCCS(=O)(=O)N(C)C)nc1
cytotoxicity at 10 µM: -10.2%

CC(=O)N[C@@H]1CN(C(=O)c2cc3ccccc3[nH]2)C[C@H]1c1ccc(C)o1
cytotoxicity at 10 µM: -10.2%

COc1ccc(C)cc1NC(=O)c1coc(C)n1
cytotoxicity at 10 µM: -7.66%

COCc1ncc(CN(Cc2ccncc2)Cc2ccc(C)s2)cn1
cytotoxicity at 10 µM: -47%

COc1ccc(-c2nccn2CC(O)CN2CCCC2)c(F)c1 (stereo unspecified)
cytotoxicity at 10 µM: 2.87%

CC(=O)Nc1ccc(Cl)c(C(=O)N(C)C(C)c2nccs2)c1 (stereo unspecified)
cytotoxicity at 10 µM: -42.8%

O=C1CC2(CCN(Cc3ccc(Cl)s3)C2)C(=O)N1 (stereo unspecified)
cytotoxicity at 10 µM: -3.3%

CCn1ccc2ccc(CN3CCCC3c3nc(C(C)C)no3)cc21 (stereo unspecified)
cytotoxicity at 10 µM: 5.15%

CC(C)SCC(=O)N1CCc2c(nc(N(C)C)nc2N(C)C)C1
cytotoxicity at 10 µM: 21.1%

Cc1nnc(CCNC2CCN(c3ncnc4c(C)csc34)CC2)s1
cytotoxicity at 10 µM: 20.7%

NC(=O)C1CCCN(Cc2c(-c3ccco3)[nH]c3ncccc23)C1 (stereo unspecified)
cytotoxicity at 10 µM: 3.91%

c1ccc(CCN2CCN(c3ccc4nncn4n3)CC2)cc1
cytotoxicity at 10 µM: -11.7%

CCc1nc(C2CCCN2Cc2cc(C)nc3ccccc23)no1 (stereo unspecified)
cytotoxicity at 10 µM: 86%

CCc1nc(C2CCCN(C(=O)c3ccccc3F)C2)no1 (stereo unspecified)
cytotoxicity at 10 µM: 2.64%

O=C1CN(C(=O)c2cccc(OCc3cscn3)c2)CCN1
cytotoxicity at 10 µM: 1.9%

CCOCCN1CCC(C(=O)c2cc(F)ccc2F)CC1
cytotoxicity at 10 µM: -7.33%

Cn1cc(NS(=O)(=O)c2ccc(C(F)(F)F)cc2)ccc1=O
cytotoxicity at 10 µM: 6.08%

CCn1cc(NC(=O)NCC(O)COc2ccccc2)cn1 (stereo unspecified)
cytotoxicity at 10 µM: -8.6%

CCn1nc2c(cc1=O)CN(Cc1nc(-c3cccs3)no1)CC2
cytotoxicity at 10 µM: -8.99%

NC(=O)C1CCCN(c2ccc(CNC(=O)c3cnsn3)cc2)C1 (stereo unspecified)
cytotoxicity at 10 µM: 2.25%

c1cc(CNCC2CNc3ccnn3C2)cc(OC2CCCC2)n1 (stereo unspecified)
cytotoxicity at 10 µM: -3.02%

O=C(CCc1ccc(Cl)s1)N1CCC(N2CCNC2=O)CC1
cytotoxicity at 10 µM: 2.6%

Cc1nc(CN(C)CC2CCCN2c2cccnn2)nc2ccccc12 (stereo unspecified)
cytotoxicity at 10 µM: -6.31%

CC(=O)NCc1ccc(C(=O)N2CCCCC2Cn2cccn2)o1 (stereo unspecified)
cytotoxicity at 10 µM: -4.22%

CCCNC(=O)CNc1cc(C#N)ccc1OCC
cytotoxicity at 10 µM: -11.6%

Cc1nc(C)n(CC2CCCN(Cc3nc(C4CC4)no3)C2)n1 (stereo unspecified)
cytotoxicity at 10 µM: -7.76%

Cc1nc(CN2CCCN(C(=O)c3ccccn3)CC2)oc1C
cytotoxicity at 10 µM: 0.289%

O=C(C1CCCCC1)N1CCC2(CC1)CNCc1ccccc12
cytotoxicity at 10 µM: -6.13%

Fc1ccc(CN2CCO[C@H]3[C@H](Oc4ccccn4)CC[C@@H]32)cc1
cytotoxicity at 10 µM: 6.44%

CC(C)NC(=O)N1CCC2(CCC(=O)N2CCN(C)C)CC1
cytotoxicity at 10 µM: -7.13%

Fc1ccc(N2CCOC3(COCCN(c4ncccn4)C3)C2)cc1 (stereo unspecified)
cytotoxicity at 10 µM: -95.4%

O=C(NC1CC1)[C@@H]1CCO[C@@H]2CCN(CC3CCC3)C[C@H]21
cytotoxicity at 10 µM: -111%

Fc1ccc(CN2CCCC3(COCCN(Cc4c[nH]nn4)C3)C2)cc1 (stereo unspecified)
cytotoxicity at 10 µM: 4.9%

Cc1ccc(CNC2CCCc3c2cnn3Cc2ccccc2)s1 (stereo unspecified)
cytotoxicity at 10 µM: 0.338%

Cc1nc(N2CCOCC2)nc2c1CCN(Cc1ccsc1)CC2
cytotoxicity at 10 µM: -130%

O=C(c1ccccc1)N1CCCC2(CCN2Cc2cccc(F)c2)C1 (stereo unspecified)
cytotoxicity at 10 µM: -121%

O=C(c1cccnc1)N1CCC2(CCN(C(=O)N3CCCC3)CC2)C1
cytotoxicity at 10 µM: -103%

CCC(=O)N1CCC2(CC1)CC(N1CCOCC1)c1cc(C)ccc12 (stereo unspecified)
cytotoxicity at 10 µM: -149%

Cc1ccc(CN2CC[C@@H]3[C@@H](CO[C@H]3CN(C)C)C2)o1
cytotoxicity at 10 µM: -130%

c1cnc(N2CCC3(CCN(Cc4cccnc4)CC3)CC2)nc1
cytotoxicity at 10 µM: -88.4%

CN(C)C(=O)CN1C[C@H]2CC[C@@H](C1)N(Cc1cccc(Cl)c1Cl)C2
cytotoxicity at 10 µM: -5.3%
